Where two headings read alike, the source gives them in different places.
How the values were obtained:
[1] = human, in vivo, inhaled or intranasal
animal models = settings: various animal models; cited from earlier work
dog = settings: in vivo
[2] = Properties of the reconstituted AP301 solution; format: physicochemical; settings: AP301 25 mg/mL, lyophilized powder reconstituted in water for injection
healthy male subjects [3] = settings: in vivo
healthy male subjects [4] = settings: in vivo; remark: listed apart in the source
[5] = tested on: ENaC in primary type II alveolar epithelial cells; settings: rat AEC type II cells, cited from earlier work
healthy male subjects [6] = settings: in vivo; remark: listed apart in the source
[7] = rat, in vivo; cited from earlier work
[8] = tested on: ENaC in primary type II alveolar epithelial cells; settings: pig AEC type II cells, cited from earlier work
[9] = in vivo
ENaC = settings: cell-based studies; no reference given; cited from earlier work
healthy male subjects [10] = settings: in vivo; remark: listed apart in the source
healthy male subjects [11] = settings: in vivo; remark: listed apart in the source
Aerosol characterization = format: physicochemical
Outline: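 Test compound supplied as lyophilized powder, reconstituted in water for injection to 25 mg/mL. The solution was aerosolized with an Aeroneb Solo vibrating-mesh nebulizer driven by an Aeroneb Pro-X controller. Particle distribution was measured by Next Generation Impactor at 15 L/min and by laser diffraction. Read-outs were fine particle fraction and average droplet size.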

[12] = mouse, in vivo; cited from earlier work
[13] = dog, in vivo; cited from earlier work
[14] = tested on: ENaC in primary type II alveolar epithelial cells; settings: dog AEC type II cells, cited from earlier work
healthy male subjects [15] = settings: in vivo; remark: listed apart in the source
[16] = tested on: acute lung injury (ALI) in anaesthetized domestic pigs; settings: pigs with ALI, single nebulization of 1.0 mg/kg, observation 5 hours; cited from earlier work
[17] = whole cell patch clamp, in the presence of AP301
[18] = 25 mg/mL solution, Aeroneb Solo nebulizer, laser diffraction, Apeptico Research Report, data on file

## C[C@@H]1NC(=O)CNC(=O)[C@H](CCC(=O)O)NC(=O)[C@@H]2CCCN2C(=O)[C@H]([C@@H](C)O)NC(=O)[C@H](CCC(=O)O)NC(=O)[C@H](CCCNC(=N)N)NC(=O)[C@H](CCC(N)=O)NC(=O)CNC(=O)[C@@H](N)CSSC[C@@H](C(=O)O)NC(=O)[C@H](Cc2ccc(O)cc2)NC(=O)[C@H](Cc2c[nH]c3ccccc23)NC(=O)[C@@H]2CCCN2C(=O)[C@H](CCCCN)NC(=O)[C@H](C)NC(=O)[C@H](CCC(=O)O)NC1=O [AP301]
[1]
  Tmax: ~5 min
[1]; 12 mg
  AUC(0-t): 0.0333 ng·h/mL
  Cmax: 0.4 ± 0.6 ng/mL
  Tmax: 5 min
[1]; 30 mg
  AUC(0-t): 0.0183 ng·h/mL
  Cmax: 0.3 ± 0.6 ng/mL
[1]; 60 mg
  AUC(0-t): 0.93 ng·h/mL
  Cmax: 2.2 ± 1.4 ng/mL
  Tmax: 5 min
[1]; 90 mg
  AUC(0-t): 0.758 ng·h/mL
  Cmax: 2.4 ± 2.1 ng/mL
[1]; 120 mg
  AUC(0-t): 0.877 ng·h/mL
  Cmax: 2.2 ± 1.8 ng/mL
  Tmax: 2.5 min
Animal models
  effective pharmacological dose range: 0.5–1.0 mg/kg BW
dog
  maximum recommended starting dose (MRSD): 0.1 mg/kg BW
[2]
  osmolarity of the solution: 23 mosmol/L
  pH of the solution: 4.40
  viscosity of the solution: 1.07 mPa s
Healthy male subjects [3]
  content of eNO versus baseline and pooled placebo: did not change
Healthy male subjects [4]
  number of AEs considered related to AP301 inhalation: 7
  overall frequency of AEs in subjects randomized to AP301: 25%
[5]; [17]
  increase of amiloride-sensitive Na+ currents (via ENaC) versus baseline: about 9 fold
Healthy male subjects [6]
  effects on vital signs (SBP, DBP, HR): no clinically meaningful dose-or time-dependent effects
[7]
  absorption from the pulmonary compartment into the systemic circulation: hardly absorbed
[8]; [17]
  increase of amiloride-sensitive Na+ currents (via ENaC) versus baseline: ~16 fold
[9]
  maximum exposure values (Cmax) at mean dose-cohort level: exceeding 2.0 ng/mL
  mean Cmax values in the highest dose groups: < 2.5 ng/mL
  median tmax values across dose groups: 0 to 5 min
ENaC
  concentration range in which ENaC activation was dose-dependent: 5 to 100 nM
Healthy male subjects [10]
  FEV1 declines of ≥20% from baseline: no FEV1 declines of ≥20% from baseline were noted in any subject
  effects on airway caliber or vital capacity (FVC, FEV1): absence of relevant dose-dependent effects
  subjects with post-dose FEV1 decline of ≥15% from baseline: only a single subject
Healthy male subjects [11]
  changes in safety laboratory variables: No clinically meaningful or remarkable dose-or time-dependent changes
Aerosol characterization; [18]
  average droplet size: 3.3 μm
  mean fine particle fraction (FPF): about 60%
Aerosol characterization; Next Generation Impactor at 15 L/min
  FPF as determined by NGI: 60%
[12]
  absorption from the pulmonary compartment into the systemic circulation: hardly absorbed
[13]
  absorption from the pulmonary compartment into the systemic circulation: hardly absorbed
[14]; [17]
  increase of amiloride-sensitive Na+ currents (via ENaC) versus baseline: ~13 fold
Healthy male subjects [15]
  QTc value: ≤ 450 milliseconds
  changes in ECG outcome variables: no clinically meaningful or remarkable dose-or time-dependent changes
[16]
  oxygenation (PaO2/FiO2): significant improvement
  pulmonary shunt fraction (Qs/Qt): reduction

## N=C(N)NC(=O)c1nc(Cl)c(N)nc1N [amiloride, reference compound]
[5]
  effect on the AP301-induced increase of Na+ current: could be inhibited
[8]
  effect on the AP301-induced increase of Na+ current: could be inhibited
[14]
  effect on the AP301-induced increase of Na+ current: could be inhibited

— publication PMC4160070 (Journal of clinical pharmacology, 2014)
